Laboratory results published in ChEMBL document CHEMBL4359830, “Discovery and structure-activity relationship of novel diphenylthiazole derivatives as BTK inhibitor with potent activity against B cell lymphoma cell lines” (Eur J Med Chem, 2019).

What was measured:
[1] = target: Tyrosine-protein kinase BTK (Homo sapiens, UniProt Q06187); test: Inhibition of human recombinant full length N-terminal His tagged BTK expressed in baculovirus infected Sf9 cells using poly (Glu,Tyr) 4:1 as substrate measured after 60 mins in presence of ATP by ADP-Glo kinase assay
Ramos [2] = test: Antiproliferative activity against human Ramos cells at 40 uM measured after 72 hrs by CCK-8 assay relative to control; format: functional; conditions: Homo sapiens, Ramos, 72 h
In short: (§1)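 Ramos or Raji cells in RPMI-1640 with 10% FBS and 1% penicillin-streptomycin at 37 °C, 5% CO2. Seeded at 2000–3000 cells/well one day before compound addition. Exposure 72 h, then CCK-8 with absorbance at 450 nm. […] Single-point inhibition at 40 µM reported as mean ± standard deviation.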

Raji [3] = test: Antiproliferative activity against human Raji cells at 40 uM measured after 72 hrs by CCK-8 assay relative to control; format: functional; conditions: Homo sapiens, Raji, 72 h; in short: as §1
Ramos [4] = test: Antiproliferative activity against human Ramos cells measured after 72 hrs by CCK-8 assay; format: functional, cell-based; in short: as §1
Raji [5] = test: Antiproliferative activity against human Raji cells measured after 72 hrs by CCK-8 assay; format: functional, cell-based; in short: as §1
Ramos [6] = test: Potency index, ratio of ibrutinib IC50 to compound IC50 for antiproliferative activity against human Ramos cells; format: functional

Tyrosine-protein kinase BTK, sequence (Q06187 whole entry): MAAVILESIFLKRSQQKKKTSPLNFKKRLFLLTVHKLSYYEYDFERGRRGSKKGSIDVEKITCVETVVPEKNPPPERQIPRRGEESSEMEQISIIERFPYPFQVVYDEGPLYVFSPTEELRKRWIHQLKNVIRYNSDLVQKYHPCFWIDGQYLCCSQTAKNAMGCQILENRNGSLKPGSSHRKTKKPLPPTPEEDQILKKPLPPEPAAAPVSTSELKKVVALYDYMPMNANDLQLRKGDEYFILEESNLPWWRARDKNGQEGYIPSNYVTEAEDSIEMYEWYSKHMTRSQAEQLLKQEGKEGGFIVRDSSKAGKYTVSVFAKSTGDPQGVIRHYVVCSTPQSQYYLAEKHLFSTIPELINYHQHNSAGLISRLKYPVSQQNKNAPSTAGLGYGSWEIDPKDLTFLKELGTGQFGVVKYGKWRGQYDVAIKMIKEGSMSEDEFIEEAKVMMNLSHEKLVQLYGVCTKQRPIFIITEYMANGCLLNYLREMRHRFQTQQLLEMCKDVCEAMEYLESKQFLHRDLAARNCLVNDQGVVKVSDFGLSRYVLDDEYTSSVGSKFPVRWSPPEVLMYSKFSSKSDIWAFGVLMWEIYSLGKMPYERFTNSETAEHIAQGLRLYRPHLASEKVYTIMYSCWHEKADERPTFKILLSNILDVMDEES

| IC50 [1] [µM] | IC50 (Ramos [4]) [µM] | IC50 (Raji [5]) [µM] | Compound | inhibition at 40 µM (Ramos [2]) [%] | inhibition at 40 µM (Raji [3]) [%] | Ratio IC50 (Ramos [6]) |
| --- | --- | --- | --- | --- | --- | --- |
| 2.1 | 2 | 9.27 | CCOC(=O)c1sc(-c2cccc(NC(=O)c3ccccc3F)c2)nc1Nc1ccc(N2CCN(C)CC2)cc1 | 96.3 | 89.8 | – |
| 5.25 | 8.6 | – | CN1CCN(c2ccc(Nc3nc(-c4cccc(NC(=O)c5ccc(C(C)(C)C)cc5)c4)sc3C(N)=O)cc2)CC1 | 80.1 | 12.1 | – |
| – | 5.6 | 8.74 | CN1CCN(c2ccc(Nc3nc(-c4cccc(NC(=O)c5ccc(F)c(Cl)c5)c4)sc3C(=O)O)cc2)CC1 | 98.6 | 87.9 | – |
| 0.206 | 1.58 | 3.21 | CN1CCN(c2ccc(Nc3nc(-c4cccc(NC(=O)c5ccc(C(F)(F)F)cc5)c4)sc3C(N)=O)cc2)CC1 | 97.8 | 91.8 | – |
| 5.17 | 4.28 | 14 | CCOC(=O)c1sc(-c2cccc(NC(=O)c3ccc(C#N)cc3)c2)nc1Nc1ccc(N2CCN(C)CC2)cc1 | 97.5 | 79.1 | – |
| 0.159 | 1.76 | 6.36 | CN1CCN(c2ccc(Nc3nc(-c4cccc(NC(=O)c5ccccc5)c4)sc3C(N)=O)cc2)CC1 | 98.1 | 91.3 | – |
| 0.134 | 23.3 | 7.02 | CN1CCN(c2ccc(Nc3nc(-c4cccc(NC(=O)c5ccc(Cl)cc5)c4)sc3C(=O)O)cc2)CC1 | 71.6 | 90.9 | – |
| 4.2 | – | – | CCOC(=O)c1sc(-c2cccc(NC(=O)c3ccc(N(C)C)cc3)c2)nc1Nc1ccc(N2CCOCC2)cc1 | 12.3 | 7.96 | – |
| 21.9 | 6.3 | 13.9 | CN1CCN(c2ccc(Nc3nc(-c4cccc(NC(=O)c5ccccc5F)c4)sc3C(=O)O)cc2)CC1 | 93.3 | 86.8 | – |
| 0.073 | 19.7 | 37.4 | CN1CCN(c2ccc(Nc3nc(-c4cccc(NC(=O)c5ccco5)c4)sc3C(N)=O)cc2)CC1 | 96.7 | 84.3 | – |
| 19.2 | 12.8 | 21.2 | CCOC(=O)c1sc(-c2cccc(NC(=O)c3cccc(F)c3)c2)nc1Nc1ccc(N2CCN(C)CC2)cc1 | 85.2 | 82.8 | – |
| – | 29.2 | – | CCOC(=O)c1sc(-c2cccc(NC(=O)c3ccc(F)c(Cl)c3)c2)nc1Nc1ccc(N2CCN(C)CC2)cc1 | 72.5 | 20.7 | – |
| 37.1 | 24.8 | – | CCOC(=O)c1sc(-c2cccc(NC(=O)c3ccccc3)c2)nc1Nc1ccc(N2CCN(C)CC2)cc1 | 77.1 | 42 | – |
| 0.862 | 1.42 | 2.82 | CN1CCN(c2ccc(Nc3nc(-c4cccc(NC(=O)c5ccc(F)cc5)c4)sc3C(N)=O)cc2)CC1 | 95.9 | 95.3 | 10 |
| 2.67 | 1.36 | 3.27 | CN1CCN(c2ccc(Nc3nc(-c4cccc(NC(=O)c5ccccc5F)c4)sc3C(N)=O)cc2)CC1 | 95.5 | 97.3 | 10 |
| 0.614 | 1.36 | 5.7 | CN1CCN(c2ccc(Nc3nc(-c4cccc(NC(=O)c5ccc(Cl)cc5)c4)sc3C(N)=O)cc2)CC1 | 99 | 92.6 | 10 |
| 0.161 | – | 15.1 | CCOC(=O)c1sc(-c2cccc(NC(=O)c3ccco3)c2)nc1Nc1ccc(N2CCN(C)CC2)cc1 | 50.2 | 87.6 | – |
| 27.8 | 14 | 35.1 | CN1CCN(c2ccc(Nc3nc(-c4cccc(NC(=O)c5cccc(F)c5)c4)sc3C(=O)O)cc2)CC1 | 82.7 | 76.3 | – |
| 0.637 | 19.8 | 24.5 | CN1CCN(c2ccc(Nc3nc(-c4cccc(NC(=O)c5ccc(C(F)(F)F)cn5)c4)sc3C(N)=O)cc2)CC1 | 96.6 | 84.6 | – |

The remaining lines, values behind:

| Compound | IC50 [1] [µM] | IC50 (Ramos [4]) [µM] | IC50 (Raji [5]) [µM] | inhibition at 40 µM (Ramos [2]) [%] | inhibition at 40 µM (Raji [3]) [%] | Ratio IC50 (Ramos [6]) |
| --- | --- | --- | --- | --- | --- | --- |
| CCOC(=O)c1sc(-c2cccc(NC(=O)c3ccc(C(F)(F)F)cc3)c2)nc1Nc1ccc(N2CCOCC2)cc1 | 2.42 | – | – | 21.8 | 5.44 | – |
| CN1CCN(c2ccc(Nc3nc(-c4cccc(NC(=O)c5ccccc5)c4)sc3C(=O)O)cc2)CC1 | – | – | – | 26.3 | 11.9 | – |
| CN1CCN(c2ccc(Nc3nc(-c4cccc(NC(=O)[C@H]5CC[C@H](C)CC5)c4)sc3C(N)=O)cc2)CC1 | 0.105 | – | – | 55 | 22.4 | – |
| NC(=O)c1sc(-c2cccc(NC(=O)c3ccc(C(F)(F)F)cc3)c2)nc1Nc1ccc(C(=O)N2CCOCC2)cc1 | 0.617 | 29.8 | 75.3 | 83.8 | 43.8 | – |
| NC(=O)c1sc(-c2cccc(NC(=O)c3ccc(C(F)(F)F)cc3)c2)nc1Nc1ccc(N2CCOCC2)cc1 | 6.75 | – | – | 25.2 | 7.48 | – |
| CC(C)(C)c1ccc(C(=O)Nc2cccc(-c3nc(Nc4ccc(C(=O)N5CCOCC5)cc4)c(C(N)=O)s3)c2)cc1 | 0.333 | 28.4 | – | 85.2 | 33.4 | – |
| CCOC(=O)c1sc(-c2cccc(NC(=O)c3ccc(F)cc3)c2)nc1Nc1ccc(N2CCN(C)CC2)cc1 | – | – | – | 3.53 | 16.8 | – |
| O=C(Nc1cccc(-c2nc(Nc3ccc(N4CCOCC4)cc3)c(C(=O)O)s2)c1)c1ccc(C(F)(F)F)cc1 | 38.1 | 29.5 | – | 77.4 | 18.8 | – |
| CCOC(=O)c1sc(-c2cccc(NC(=O)c3ccc(C(F)(F)F)cc3)c2)nc1Nc1ccc(C(=O)N2CCOCC2)cc1 | – | – | – | 49.9 | 6.06 | – |
| CCOC(=O)c1sc(-c2cccc(NC(=O)c3ccc(Cl)cc3)c2)nc1Nc1ccc(N2CCN(C)CC2)cc1 | – | – | – | 46.9 | 24.3 | – |
| CC(C)NC(=O)c1sc(-c2cccc(NC(=O)c3ccc(C(C)(C)C)cc3)c2)nc1Nc1ccc(N2CCOCC2)cc1 | 62.8 | – | – | 27.9 | 6.39 | – |
| CNC(=O)c1sc(-c2cccc(NC(=O)c3ccc(C(C)(C)C)cc3)c2)nc1Nc1ccc(N2CCOCC2)cc1 | 8.53 | 34.1 | 8.96 | 65.8 | 94 | – |
| CN(C)c1ccc(C(=O)Nc2cccc(-c3nc(Nc4ccc(N5CCOCC5)cc4)c(C(=O)O)s3)c2)cc1 | 21 | 24.5 | – | 74.4 | 24.4 | – |
| CCOC(=O)c1sc(-c2cccc(NC(=O)[C@H]3CC[C@H](C)CC3)c2)nc1Nc1ccc(N2CCN(C)CC2)cc1 | – | – | – | 19.9 | 26.1 | – |
| CCOC(=O)c1sc(-c2cccc(NC(=O)c3ccc(C(C)(C)C)cc3)c2)nc1Nc1ccc(C(=O)N2CCOCC2)cc1 | – | 25.2 | – | 82.6 | 13.2 | – |
| CCOC(=O)c1sc(-c2cccc(NC(=O)c3ccc(F)cc3)c2)nc1Nc1ccc(N2CCOCC2)cc1 | – | – | – | 3.96 | 25.8 | – |
| NC(=O)c1sc(-c2cccc(NC(=O)c3ccc(F)cc3)c2)nc1Nc1ccc(C(=O)N2CCOCC2)cc1 | 0.733 | 13 | 35.4 | 91.5 | 82.5 | – |
| CN1CCN(c2ccc(Nc3nc(-c4cccc(NC(=O)c5cccc(F)c5)c4)sc3C(N)=O)cc2)CC1 | – | – | – | 16.2 | 2.78 | – |
| CCOC(=O)c1sc(-c2cccc(NC(=O)c3ccc(C(F)(F)F)cn3)c2)nc1Nc1ccc(N2CCN(C)CC2)cc1 | – | – | – | 19 | 20.8 | – |
| CCOC(=O)c1sc(-c2cccc(NC(=O)c3ccc(C(C)(C)C)cc3)c2)nc1Nc1ccc(N2CCOCC2)cc1 | – | – | – | 14 | 6.21 | – |
| CCOC(=O)c1sc(-c2cccc(NC(=O)c3ccc(F)cc3)c2)nc1Nc1ccc(C(=O)N2CCOCC2)cc1 | – | – | – | 31.1 | 37.3 | – |
| CC(C)(C)c1ccc(C(=O)Nc2cccc(-c3nc(Nc4ccc(N5CCOCC5)cc4)c(C(=O)O)s3)c2)cc1 | 5.32 | 4.37 | 5.74 | 94.3 | 93.8 | – |
| CC(C)(C)c1ccc(C(=O)Nc2cccc(-c3nc(Nc4ccc(N5CCOCC5)cc4)c(C(N)=O)s3)c2)cc1 | 2.23 | – | – | 5.57 | 4.42 | – |
| CCOC(=O)c1sc(-c2cccc(NC(=O)c3ccc(C(C)(C)C)cc3)c2)nc1Nc1ccc(N2CCN(C)CC2)cc1 | – | – | – | 21.2 | 4.22 | – |
| NC(=O)c1sc(-c2cccc(NC(=O)c3ccc(F)cc3)c2)nc1Nc1ccc(N2CCOCC2)cc1 | 0.258 | – | – | 3.53 | 9.92 | – |
| CCOC(=O)c1sc(-c2cccc(NC(=O)c3ccc(C(F)(F)F)cc3)c2)nc1Nc1ccc(N2CCN(C)CC2)cc1 | – | – | – | 18.4 | 33 | – |
